In series [1] the target is Protein polybromo-1 (Homo sapiens) (UniProt Q86U86). The experiment in a line: Binding affinity to human partial length PB1 bromodomain 2 (S178 to E291 residues) expressed in Escherichia coli BL21 cells assessed as residual binding level at 1 uM measured after 1 hr by quantitative PCR based BROMOscan assay relative to control. The method, boiled down:
(§1)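 Bromodomain panel screen (32 bromodomains) run at 1 μM single concentration; primary binding reported as 'Percent Control', lower values meaning stronger interaction.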

Series [2] can be described thus: AUC (0 to infinity) in rat plasma at 10 mg/kg, po. The format is ADME, organism-based. Details: dose 10 mg/kg, route oral, time infinity. The method, boiled down: (§2)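 Compound was given orally or intravenously in 1% DMSO/0.5% HPMC vehicle. Concentrations in plasma, or in brain where stated, gave Tmax, Cmax, T1/2, AUC0-t and AUC0-inf.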
Series [3] deals with SWI/SNF-related matrix-associated actin-dependent regulator of chromatin subfamily A member 2 (Homo sapiens) (UniProt P51531). The experiment in a line: Binding affinity to human partial length SMARCA2 (S1377 to Q1486 residues) expressed in Escherichia coli BL21 cells assessed as residual binding level at 1 uM measured after 1 hr by quantitative PCR based BROMOscan assay relative to control. An outline of the steps: as §1

Series [4] in a line: Half life in dog plasma at 1 mg/kg, iv. It is filed as ADME, organism-based, Canis lupus familiaris.
Series [5] has as its target Bromodomain-containing protein 3 (Homo sapiens) (UniProt Q15059). The experiment in a line: Binding affinity to human partial length BRD3 bromodomain 1 (P24 to E144 residues) expressed in Escherichia coli BL21 cells assessed as residual binding level at 1 uM measured after 1 hr by quantitative PCR based BROMOscan assay relative to control. An outline of the steps: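 A BROMOScan competition-binding panel of 32 bromodomains was run at a single 1 μM compound concentration. Results are primary-screen 'Percent Control', where lower values indicate stronger binding.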

A further series addresses Cytochrome P450 2C19 (Homo sapiens, UniProt P33261). The series can be described thus: Time-dependent inhibition of CYP2C19 in human liver microsomes at 10 uM using mephenytoin as substrate preincubated up to 30 mins followed by NADPH generating system addition and measured after 10 mins. The format is ADME. An outline of the steps: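 Human liver microsomes 0.2 mg/mL, 100 mM phosphate pH 7.4, 10 μM test compound, preincubated 0, 5, 10 and 30 min at 37 °C; then NADPH plus probe cocktail (5 μM midazolam, 50 μM testosterone, 5 μM dextromethorphan, 10 μM diclofenac, 50 μM phenacetin, 50 μM S-(+)-mephenytoin) added; 10 min reaction; kobs in units of 10^-4/min.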
Background: Microsomes from liver hold many membrane-bound enzymes, among them those of drug oxidation.

Series [6] can be described thus: AUC (0 to t) in rat brain at 50 mg/kg, po. It is filed as ADME, organism-based. The method, boiled down: as §2
The next series concerns MV4-11. The series can be described thus: Induction of apoptosis in human MV4-11 cells assessed as reduction in BIM level after 24 hrs by Western blot analysis. It is filed as functional, cell-based. An outline of the steps: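 MV4-11 cells exposed to compound at the indicated doses for 24 h; lysates probed by Western blotting for the target protein, with GAPDH as loading control.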

Series [7] is described as follows: Cmax in ICR mouse plasma at 100 mg/kg, po administered via gavage measured after 0.25 to 24 hrs by UPLC/MS analysis. It is filed as ADME, organism-based. Details: dose 100 mg/kg, route oral. An outline of the steps:
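Male ICR mice dosed orally in 1% DMSO/0.5% HPMC vehicle; plasma or brain drug levels used to derive Tmax, Cmax, AUC0-t, AUC0-inf and T1/2.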

Series [8] addresses Bromodomain-containing protein 4 (Homo sapiens, UniProt O60885). The experiment in a line: Displacement of 5-FITC labelled (+)-JQ1 from His6-tagged human BRD4 bromodomain 1 expressed in Escherichia coli BL21(DE3) )-codon plus-RIL cells incubated for 4 hrs in dark condition by fluorescence anisotropy binding assay.
The subject of another series is NCI-H1299. The experiment in a line: Antiproliferative activity against human NCI-H1299 cells after 72 hrs by CCK8 or SRB assay. The format is functional, cell-based. For orientation: Tetrazolium assays rely on reduction of a dye to a coloured formazan, in cell work by metabolically active cells.
The nature of series [9]: Cmax in rat plasma at 50 mg/kg, po. It is filed as ADME, organism-based. The arrangement: dose 50 mg/kg, route oral.
The nature of series [10]: Tmax in dog plasma at 3 mg/kg, po. It is filed as ADME, organism-based, Canis lupus familiaris. The method, boiled down: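 Oral dosing in 1% DMSO/0.5% HPMC vehicle (dog 3 mg/kg; rat 10 mg/kg); plasma drug levels measured.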

Usually AUC(0-inf) stands for the area under the concentration-time curve extrapolated to infinity. Read a high AUC(0-inf) as high exposure. Broadly, the half-life is the time needed for the level to fall by half in the phase considered. The term AUC(0-t) denotes the area under the concentration-time curve up to a stated or last time point. High values mean more exposure, low ones less exposure. By Cmax is commonly meant the highest concentration seen after dosing. Usually IC50 stands for the concentration that inhibits the measured activity by half. What is called Tmax is the time from dosing to the highest level.

The source made the active and inactive calls.

Bromodomain-containing protein 3 (Homo sapiens), sequence (Q15059 2-726 limits assumed): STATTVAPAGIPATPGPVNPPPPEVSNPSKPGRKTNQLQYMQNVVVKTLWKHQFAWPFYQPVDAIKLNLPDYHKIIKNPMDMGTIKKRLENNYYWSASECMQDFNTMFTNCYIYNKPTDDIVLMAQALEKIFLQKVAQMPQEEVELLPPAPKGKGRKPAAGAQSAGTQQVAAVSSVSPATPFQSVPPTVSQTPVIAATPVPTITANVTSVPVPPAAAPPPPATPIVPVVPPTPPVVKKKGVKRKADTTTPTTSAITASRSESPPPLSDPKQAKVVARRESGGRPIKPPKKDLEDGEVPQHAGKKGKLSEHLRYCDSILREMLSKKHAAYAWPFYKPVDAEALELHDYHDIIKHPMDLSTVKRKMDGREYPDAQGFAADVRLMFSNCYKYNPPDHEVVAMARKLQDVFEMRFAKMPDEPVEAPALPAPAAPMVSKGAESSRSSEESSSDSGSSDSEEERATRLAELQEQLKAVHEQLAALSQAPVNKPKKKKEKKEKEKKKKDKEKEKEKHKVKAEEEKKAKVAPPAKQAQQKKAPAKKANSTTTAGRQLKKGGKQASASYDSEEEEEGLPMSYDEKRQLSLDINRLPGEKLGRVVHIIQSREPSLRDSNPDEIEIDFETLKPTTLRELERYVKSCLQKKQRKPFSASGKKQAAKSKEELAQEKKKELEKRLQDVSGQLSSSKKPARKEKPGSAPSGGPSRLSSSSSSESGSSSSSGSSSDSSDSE
Protein polybromo-1 (Homo sapiens), sequence (Q86U86 whole entry, the tested form may be a part): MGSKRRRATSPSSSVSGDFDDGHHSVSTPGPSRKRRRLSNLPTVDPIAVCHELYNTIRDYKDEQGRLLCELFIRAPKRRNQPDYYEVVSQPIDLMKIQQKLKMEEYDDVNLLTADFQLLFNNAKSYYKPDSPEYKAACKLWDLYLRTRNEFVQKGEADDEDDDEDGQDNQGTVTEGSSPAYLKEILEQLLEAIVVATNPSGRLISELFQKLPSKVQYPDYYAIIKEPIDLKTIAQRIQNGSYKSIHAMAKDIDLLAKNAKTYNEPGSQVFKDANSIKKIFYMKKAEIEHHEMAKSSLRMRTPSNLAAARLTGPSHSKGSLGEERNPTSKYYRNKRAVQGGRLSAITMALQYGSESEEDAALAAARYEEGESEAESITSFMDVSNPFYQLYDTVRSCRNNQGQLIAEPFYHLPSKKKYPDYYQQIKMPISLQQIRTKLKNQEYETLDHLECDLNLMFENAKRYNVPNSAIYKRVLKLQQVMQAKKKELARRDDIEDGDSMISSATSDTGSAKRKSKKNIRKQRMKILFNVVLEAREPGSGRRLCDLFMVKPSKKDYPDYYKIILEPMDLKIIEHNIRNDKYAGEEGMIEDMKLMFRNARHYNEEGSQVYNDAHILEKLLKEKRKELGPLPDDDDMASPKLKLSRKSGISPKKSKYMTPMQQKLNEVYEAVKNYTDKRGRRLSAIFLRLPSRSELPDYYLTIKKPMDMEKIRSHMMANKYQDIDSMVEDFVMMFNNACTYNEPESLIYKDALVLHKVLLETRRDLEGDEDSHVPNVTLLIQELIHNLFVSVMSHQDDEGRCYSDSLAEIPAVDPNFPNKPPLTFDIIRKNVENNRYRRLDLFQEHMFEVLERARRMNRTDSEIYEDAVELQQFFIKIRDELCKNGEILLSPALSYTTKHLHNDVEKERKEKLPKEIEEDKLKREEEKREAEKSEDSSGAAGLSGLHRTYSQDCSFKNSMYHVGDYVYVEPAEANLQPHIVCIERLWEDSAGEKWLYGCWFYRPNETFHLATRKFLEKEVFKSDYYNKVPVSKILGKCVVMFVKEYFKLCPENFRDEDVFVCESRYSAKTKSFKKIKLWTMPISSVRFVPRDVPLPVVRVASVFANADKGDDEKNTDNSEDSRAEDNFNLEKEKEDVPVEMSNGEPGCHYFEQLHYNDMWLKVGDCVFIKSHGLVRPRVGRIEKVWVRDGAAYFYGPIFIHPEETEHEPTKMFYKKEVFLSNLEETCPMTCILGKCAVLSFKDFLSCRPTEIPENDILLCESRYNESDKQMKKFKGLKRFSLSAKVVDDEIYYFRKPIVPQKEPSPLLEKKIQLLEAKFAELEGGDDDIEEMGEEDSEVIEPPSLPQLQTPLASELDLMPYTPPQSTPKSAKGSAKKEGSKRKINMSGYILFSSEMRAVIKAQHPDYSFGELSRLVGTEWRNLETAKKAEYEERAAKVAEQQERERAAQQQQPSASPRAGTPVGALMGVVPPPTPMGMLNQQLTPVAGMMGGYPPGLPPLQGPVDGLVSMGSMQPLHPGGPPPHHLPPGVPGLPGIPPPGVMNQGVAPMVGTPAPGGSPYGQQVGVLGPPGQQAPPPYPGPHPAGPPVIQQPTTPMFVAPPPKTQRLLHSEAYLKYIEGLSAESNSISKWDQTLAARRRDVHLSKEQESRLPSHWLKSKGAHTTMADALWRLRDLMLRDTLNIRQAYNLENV
Cytochrome P450 2C19, sequence (P33261 whole entry): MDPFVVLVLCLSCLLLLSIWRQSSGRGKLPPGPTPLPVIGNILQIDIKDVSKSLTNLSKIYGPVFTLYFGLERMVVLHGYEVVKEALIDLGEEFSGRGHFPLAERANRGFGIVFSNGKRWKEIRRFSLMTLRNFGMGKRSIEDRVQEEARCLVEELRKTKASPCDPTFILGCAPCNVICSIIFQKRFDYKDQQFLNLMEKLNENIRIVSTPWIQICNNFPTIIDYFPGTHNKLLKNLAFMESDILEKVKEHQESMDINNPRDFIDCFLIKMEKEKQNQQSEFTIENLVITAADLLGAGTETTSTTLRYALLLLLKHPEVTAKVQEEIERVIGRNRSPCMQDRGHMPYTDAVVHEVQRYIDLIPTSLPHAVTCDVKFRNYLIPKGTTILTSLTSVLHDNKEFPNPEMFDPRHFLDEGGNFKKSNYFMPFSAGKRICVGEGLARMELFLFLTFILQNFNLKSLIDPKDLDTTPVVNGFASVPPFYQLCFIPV
SWI/SNF-related matrix-associated actin-dependent regulator of chromatin subfamily A member 2 (Homo sapiens), sequence (P51531 whole entry, the tested form may be a part): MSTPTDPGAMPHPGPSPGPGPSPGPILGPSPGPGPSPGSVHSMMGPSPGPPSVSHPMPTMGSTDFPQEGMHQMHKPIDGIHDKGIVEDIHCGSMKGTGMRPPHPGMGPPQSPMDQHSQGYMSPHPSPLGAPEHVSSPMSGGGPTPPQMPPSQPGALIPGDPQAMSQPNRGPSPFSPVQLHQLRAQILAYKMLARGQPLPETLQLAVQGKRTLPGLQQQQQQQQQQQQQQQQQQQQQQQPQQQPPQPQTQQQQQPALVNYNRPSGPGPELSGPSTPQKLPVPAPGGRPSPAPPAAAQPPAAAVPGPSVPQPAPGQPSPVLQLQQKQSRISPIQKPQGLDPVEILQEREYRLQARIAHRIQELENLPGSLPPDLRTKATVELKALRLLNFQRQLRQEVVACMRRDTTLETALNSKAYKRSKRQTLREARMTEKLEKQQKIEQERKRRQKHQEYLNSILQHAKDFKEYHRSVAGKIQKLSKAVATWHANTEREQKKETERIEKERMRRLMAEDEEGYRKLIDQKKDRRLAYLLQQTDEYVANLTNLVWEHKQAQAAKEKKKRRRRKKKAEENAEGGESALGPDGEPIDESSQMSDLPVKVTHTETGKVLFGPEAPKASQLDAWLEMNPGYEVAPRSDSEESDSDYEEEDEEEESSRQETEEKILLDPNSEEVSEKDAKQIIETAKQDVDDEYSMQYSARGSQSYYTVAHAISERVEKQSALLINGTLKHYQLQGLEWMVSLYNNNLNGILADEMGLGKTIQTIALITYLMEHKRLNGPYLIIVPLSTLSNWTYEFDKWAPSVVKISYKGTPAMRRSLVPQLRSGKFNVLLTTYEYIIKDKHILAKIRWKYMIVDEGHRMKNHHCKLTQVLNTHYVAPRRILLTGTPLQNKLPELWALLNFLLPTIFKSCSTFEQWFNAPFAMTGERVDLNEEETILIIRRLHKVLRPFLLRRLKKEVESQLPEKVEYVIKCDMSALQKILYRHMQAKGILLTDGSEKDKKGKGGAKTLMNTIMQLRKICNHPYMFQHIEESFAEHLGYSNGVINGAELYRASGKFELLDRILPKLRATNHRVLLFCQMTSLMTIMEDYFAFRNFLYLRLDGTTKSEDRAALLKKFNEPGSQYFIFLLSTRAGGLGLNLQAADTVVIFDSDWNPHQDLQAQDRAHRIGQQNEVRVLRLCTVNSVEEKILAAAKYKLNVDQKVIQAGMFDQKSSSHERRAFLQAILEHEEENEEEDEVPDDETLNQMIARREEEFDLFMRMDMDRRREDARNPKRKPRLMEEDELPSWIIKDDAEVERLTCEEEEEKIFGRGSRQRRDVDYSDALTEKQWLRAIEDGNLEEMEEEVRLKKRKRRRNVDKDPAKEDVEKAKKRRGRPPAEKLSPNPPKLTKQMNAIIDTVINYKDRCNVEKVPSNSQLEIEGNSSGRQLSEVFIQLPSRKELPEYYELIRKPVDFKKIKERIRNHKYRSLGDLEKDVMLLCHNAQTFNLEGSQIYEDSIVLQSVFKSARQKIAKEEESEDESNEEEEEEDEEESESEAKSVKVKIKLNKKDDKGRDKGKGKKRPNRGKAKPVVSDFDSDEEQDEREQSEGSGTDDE

Turning to `Cc1ccc(-n2nc(C(=O)N3C[C@@H](C)N[C@@H](C)C3)nc2-c2ccc3c(c2)N(C2CCCC2)[C@H](C)C(=O)N3C)cc1`, the Activity in series [1] was 70 to 100%; in series [3] it was 70 to 100%; in [5], less than 5%; in the series on MV4-11, “Dose-dependent effect”. The same compound yielded an AUC(0-inf) in series [2] of 1270 ng·h/mL. In addition, in series [4], the half-life is 9.4 h. In addition, the TDI entry on Cytochrome P450 2C19 is “Not Active”. The AUC(0-t) in series [6] came to 331 ng·h/mL. Moreover, the Cmax is 13800 ng/mL in [7] and 1250 ng/mL in series [9]. Besides, the IC50 in series [8] came out at 5.3 nM. In addition, the result in the series on NCI-H1299 was Active. The Tmax in series [10] is 0.5 h.

The record behind these values is ChEMBL document CHEMBL4414574, “Structure-Based Discovery and Development of a Series of Potent and Selective Bromodomain and Extra-Terminal Protein Inhibitors” (J Med Chem, 2019).
